Shown are actives, neighbours in structure and some others; about 1.7% of the full set was active somewhere.
Scp-1 inhibitor: inhibitors of human Scp-1 phosphatase; Q9GZU7; Recombinant Scp1, phosphopeptide, malachite green phosphate absorbance; inhibition, % at 20 µM; actives 0.88% (n = 340,000); AID 493091;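 active means inhibition above about 50% at 20 µM, limit read from the data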;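 further: plate controls were DMSO wells with enzyme for no effect and wells lacking enzyme for full effect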
Target sequence (Q9GZU7 76-261 limits assumed): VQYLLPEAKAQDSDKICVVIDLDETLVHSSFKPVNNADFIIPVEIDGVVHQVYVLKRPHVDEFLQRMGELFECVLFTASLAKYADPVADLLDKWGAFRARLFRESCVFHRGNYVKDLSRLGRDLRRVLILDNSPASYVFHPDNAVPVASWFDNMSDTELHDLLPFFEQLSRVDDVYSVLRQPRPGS
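Assay system: SCP-1 catalytic fragment, aa 76-261 | Buffer or medium: Tris acetate buffer pH 5.5 with MgCl2 and Tween-20 | Compound: One concentration, 20 µM, with 1.0% DMSO | Also added: Phospho 17-mer peptide substrate | Signal: Absorbance at 630 nm | Incubation: 45 min enzyme reaction at room temperature | Measure: % inhibition of SCP-1 phosphate liberation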
CASP6 VEID inh: caspase-6 (human) enzyme inhibition; actives 0.53% (n = 350,000); inhibition, % at 12.5 µM; purified caspase-6, Z-VEID-R110 cleavage fluorescence; AID 686996;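 active means mean inhibition across replicates at least about 35%, with every replicate also reaching that limit, limit read from the data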;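 further: 0% = median of neutral control wells and 100% = no fluorescence left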
DNMT1 block: blocks human DNA methyltransferase DNMT1; inhibition (reported as % activation of signal), % at 10 µM; P26358; actives 0.83% (n = 360,000); DNMT1 molecular beacon, Hinp1I cleavage, fluorescence; in the data active means inhibition above about 50%
SUMO1-SIM PPI: modulators of human SUMO1-mediated protein-protein interactions | SUMO1 binding to a labelled peptide, TR-FRET, 1 h | inhibition, % at 20 µM | actives 0.33% (n = 360,000); in the data active means inhibition above about 37%
Target sequence (P63165 whole entry, looked up): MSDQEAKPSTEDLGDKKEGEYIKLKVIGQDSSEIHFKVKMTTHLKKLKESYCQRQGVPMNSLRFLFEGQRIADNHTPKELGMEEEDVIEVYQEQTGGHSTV
STEP block: inhibitors of human striatal-enriched phosphatase STEP; P54829; recombinant STEP, OMFP fluorogenic substrate, fluorescence; inhibition, % at 20 µM; actives 0.25% (n = 360,000);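 active means inhibition at 20 µM, scaled per plate between control wells, above about 37%, limit read from the data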;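 further: 0% = DMSO with enzyme and substrate and 100% = substrate only without enzyme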
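medium = Bis-Tris buffer pH 6.0, 2.5 mM DTT, 0.005% Tween 20 | test system = STEP (striatal-enriched tyrosine phosphatase) enzyme, cell-free | measure = normalized % inhibition | compound dosing = 20 µM, 1% DMSO | also added = 25 µM OMFP | schedule = reaction 20 min, ambient temperature | measured by = fluorescence read at 480 nm ex / 540 nm em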
LMPTP block: LMPTP (human) inhibition. AID 651560. actives 0.22% (n = 360,000). P24666. recombinant LMPTP-A, OMFP fluorogenic substrate, fluorescence intensity. inhibition, % at 20 µM;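 active means compounds that cut the enzyme signal by at least half of the control window in the single-dose screen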;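 further: plate controls were DMSO wells with enzyme plus substrate for no effect and substrate without enzyme for full effect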
Target sequence (P24666 whole entry, looked up): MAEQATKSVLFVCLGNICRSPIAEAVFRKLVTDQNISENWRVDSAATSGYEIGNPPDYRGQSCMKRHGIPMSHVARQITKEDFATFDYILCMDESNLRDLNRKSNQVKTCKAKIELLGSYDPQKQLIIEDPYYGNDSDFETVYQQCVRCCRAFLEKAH
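Test system: LMPTP-A phosphatase enzyme; input: 0.625 nM LMPTP-A final; reagent: OMFP substrate, 400 µM final; compound dosing: 20 µM single dose, 3% DMSO; incubation: 50 min dark incubation at room temperature; measured by: endpoint fluorescence intensity from OMFP dephosphorylation; measure: % inhibition relative to no-enzyme and uninhibited control wells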
Scp1 confirm: confirmation of human Scp-1 phosphatase inhibitors | AID 540281 | recombinant SCP-1 catalytic domain, phosphate release, malachite green absorbance | inhibition, % at 20 µM | shares compounds with Scp-1 inhibitor | actives 61% (n = 2,500);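 further: plate controls were DMSO with enzyme for no effect and buffer wells lacking enzyme for full effect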
Scp-1 MG ctr: colorimetric interference in Scp-1 counter-screen; apparent inhibition (interference), % at 20 µM; shares compounds with Scp-1 inhibitor; AID 540313; 2,500 tested, under 10 active; Colorimetric interference counterscreen, malachite green absorbance 630 nm;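 further: compounds added after enzyme reaction finished so only phosphate colour detection is probed; plate controls were DMSO wells with completed Scp-1 reaction for no effect and substrate wells lacking enzyme for full effect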
Scp-1 Tm shift: Scp-1 (human) binding by thermal shift. shares compounds with Scp-1 inhibitor. Recombinant SCP1, Sypro Orange thermal shift Tm. thermal shift relative to vanadate control, % at 40 µM. actives 25% (n = 1,500). AID 540329;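 active means substances whose mean melting-temperature shift, as a percentage of the reference inhibitor's shift, reaches about 5.3%, limit read from the data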;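 further: 0% = Tm of DMSO wells and 100% = Tm with sodium orthovanadate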
Active calls of the source: *.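 How the source made its calls, unless noted: active means inhibition of at least 30% at 20 µM; inactive means the rest.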

Screening Cc1ccc(C(=O)Nc2ccc(S(=O)(=O)N3CCCC3)cc2)s1 returned Scp-1 inhibitor -4, CASP6 VEID inh -3, DNMT1 block 2, SUMO1-SIM PPI 1, STEP block -2 and LMPTP block -1.
For CC(=O)OCC(=O)Nc1cc(S(=O)(=O)N2CCCCCC2)ccc1Cl the results were Scp-1 inhibitor -3, CASP6 VEID inh 2, DNMT1 block 1, SUMO1-SIM PPI 3, STEP block -2 and LMPTP block 0.
Screening C=CCNc1nc(C(=O)OCC(=O)Nc2ccc(S(N)(=O)=O)cc2)cs1 returned Scp-1 inhibitor 58*, CASP6 VEID inh 3, DNMT1 block -4, SUMO1-SIM PPI -1, STEP block 3, LMPTP block 13, Scp1 confirm 65*, Scp-1 MG ctr -10 and Scp-1 Tm shift -2.
Screening O=C(NCc1ccccn1)C1CCN(S(=O)(=O)c2ccccc2)CC1 returned Scp-1 inhibitor -1, DNMT1 block 2, SUMO1-SIM PPI -1, STEP block -1 and LMPTP block -3.
`C[C@H](CO)N1C[C@H](C)[C@@H](CN(C)C(=O)Nc2ccccc2F)Oc2cc(-c3ccc(F)cc3)ccc2S1(=O)=O` gave CASP6 VEID inh 1.
CSc1nnc(-c2ccccc2)c(-c2ccccc2)n1 was read as Scp-1 inhibitor -14, CASP6 VEID inh 0, DNMT1 block 2, SUMO1-SIM PPI -28, STEP block 0 and LMPTP block 1.
Screening COc1cc(/C=N/Nc2ccnc(=O)[nH]2)ccc1O returned Scp-1 inhibitor -3, CASP6 VEID inh -1, DNMT1 block 2, SUMO1-SIM PPI -13, STEP block 0 and LMPTP block 0.
CCOC(=O)C1(C)CCCN1C(=O)c1cncc(Br)c1 (stereo unspecified) was read as CASP6 VEID inh -1, DNMT1 block 2, SUMO1-SIM PPI -5, STEP block -2 and LMPTP block 0.
Screening O=C(Nc1nnc(-c2ccccc2)o1)NC1CCCCC1 returned Scp-1 inhibitor -1, DNMT1 block -2, SUMO1-SIM PPI 2, STEP block 0 and LMPTP block 0.
`Cc1ccccc1/C=C/c1cc[n+](C)cc1` gave Scp-1 inhibitor 58*, CASP6 VEID inh -15, DNMT1 block 1, SUMO1-SIM PPI -16, STEP block 2, LMPTP block -1, Scp1 confirm -12 and Scp-1 MG ctr -20.
CCCCC1=CC2=C(c3ccco3)C(=O)C(C)(OC(=O)c3ccc(OC)cc3)C(=O)C2=CN1Cc1ccc2c(c1)OCO2 (stereo unspecified) was read as Scp-1 inhibitor 63*, DNMT1 block 26, SUMO1-SIM PPI -7, STEP block 1, LMPTP block 23, Scp1 confirm 5 and Scp-1 MG ctr 0.
CC(C)NC(=O)N(C)C[C@@H]1Oc2ccc(NC(=O)CCN3CCOCC3)cc2CC(=O)N([C@@H](C)CO)C[C@@H]1C was read as Scp-1 inhibitor 52*, CASP6 VEID inh 0, DNMT1 block 5, SUMO1-SIM PPI 4, STEP block -1, LMPTP block -2, Scp1 confirm 19 and Scp-1 MG ctr -14.
Cn1c(SCC(=O)Nc2nncs2)nnc1C1CC1 was read as Scp-1 inhibitor 79*, CASP6 VEID inh 36*, DNMT1 block 50, SUMO1-SIM PPI 18, STEP block 29, LMPTP block 0, Scp1 confirm 53*, Scp-1 MG ctr -15 and Scp-1 Tm shift 5.5*.
`COCCN(C(=O)Cn1nnc2ccccc21)C(C(=O)NC1CCCCC1)c1ccc(OC)cc1OC` (stereo unspecified) gave Scp-1 inhibitor 71*, DNMT1 block 11, SUMO1-SIM PPI -1, STEP block 0, LMPTP block 1, Scp1 confirm 48*, Scp-1 MG ctr -5 and Scp-1 Tm shift -15.
Screening O=C(O)CCCCCN1C(=O)/C(=C\c2ccncc2)SC1=S returned Scp-1 inhibitor 1, DNMT1 block -3, SUMO1-SIM PPI -10, STEP block 3 and LMPTP block 0.
For CC(=O)c1ccc(NC(=O)c2ccc(CNc3c(N4CCCC4)c(=O)c3=O)cc2)cc1 the results were Scp-1 inhibitor -7, CASP6 VEID inh -7, DNMT1 block 1, SUMO1-SIM PPI 0, STEP block 2 and LMPTP block 0.
COc1cc2cnc(-c3ccccc3)c(-c3cccc(C(F)(F)F)c3)c2cc1OC was read as Scp-1 inhibitor 53*, CASP6 VEID inh -3, DNMT1 block -14, SUMO1-SIM PPI 6, STEP block 0, LMPTP block 4, Scp1 confirm -10 and Scp-1 MG ctr -9.
For CC(=O)Nc1ccc(NC(=O)CSc2ccc(-c3ccco3)nn2)cc1 the results were Scp-1 inhibitor 51*, CASP6 VEID inh -1, DNMT1 block -3, SUMO1-SIM PPI 5, STEP block 2, LMPTP block 3, Scp1 confirm 14 and Scp-1 MG ctr -23.
For Cc1ccc(NC(=O)C2CCCN2S(=O)(=O)c2ccc3c(c2)n(C)c(=O)c(=O)n3C)cc1 (stereo unspecified) the results were Scp-1 inhibitor 7, CASP6 VEID inh -1, DNMT1 block 2, SUMO1-SIM PPI -5, STEP block -2 and LMPTP block -2.
Cc1ccc(SCC(=O)Nc2ccc(-c3nnc(-c4ccco4)o3)cc2)cc1 was read as Scp-1 inhibitor 70*, DNMT1 block 16, SUMO1-SIM PPI 2, STEP block 13, LMPTP block 30, Scp1 confirm 77*, Scp-1 MG ctr -7 and Scp-1 Tm shift -21.
CC(=O)Nc1cccc(NC(=O)CSc2ccc(-c3ccco3)nn2)c1 was read as Scp-1 inhibitor 70*, CASP6 VEID inh 6, DNMT1 block 5, SUMO1-SIM PPI 0, STEP block 1, LMPTP block 5, Scp1 confirm 1 and Scp-1 MG ctr -21.
